# Measured values reported in ChEMBL document CHEMBL4715736, “Identification of anticancer agents based on the thieno[2,3-b]pyridine and 1H-pyrazole molecular scaffolds” (2016).
# Assays:
# Type in all cases: functional
# [1] = tested on: SK-MEL-2; assay: Growth inhibition of human SK-MEL-2 cells assessed as cell growth at 0.01 uM incubated for 48 hrs by sulforhodamine B assay relative to control; settings: read-out: Activity
# [2] = tested on: OVCAR-5; assay: Growth inhibition of human OVCAR-5 cells assessed as cell growth at 0.01 uM incubated for 48 hrs by sulforhodamine B assay relative to control; settings: read-out: Activity
# [3] = tested on: ACHN; assay: Growth inhibition of human ACHN cells assessed as cell growth at 0.01 uM incubated for 48 hrs by sulforhodamine B assay relative to control; settings: read-out: Activity
# [4] = tested on: SN12C; assay: Growth inhibition of human SN12C cells assessed as cell growth at 0.01 uM incubated for 48 hrs by sulforhodamine B assay relative to control; settings: read-out: Activity
# [5] = tested on: T47D; assay: Growth inhibition of human T47D cells assessed as cell growth at 0.01 uM incubated for 48 hrs by sulforhodamine B assay relative to control; settings: read-out: Activity
# [6] = tested on: CCRF-CEM; assay: Growth inhibition of human CCRF-CEM cells assessed as cell growth at 0.1 uM incubated for 48 hrs by sulforhodamine B assay relative to control; settings: read-out: Activity
# Procedure, shortened: (§1)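 NCI Developmental Therapeutics Program NCI60 panel. Compounds that were active in the 10 µM one-dose screen went on to dose–response testing. Growth at each concentration is expressed relative to untreated control (100%). GI50 (concentration giving 50% of maximal inhibition of proliferation) and TGI (concentration giving total growth inhibition) were derived from the curves.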
# [7] = tested on: K562; assay: Growth inhibition of human K562 cells assessed as cell growth at 0.1 uM incubated for 48 hrs by sulforhodamine B assay relative to control; settings: read-out: Activity
# [8] = tested on: A549; assay: Growth inhibition of human A549/ATCC cells assessed as cell growth at 0.1 uM incubated for 48 hrs by sulforhodamine B assay relative to control; settings: read-out: Activity; procedure, shortened: as §1
# [9] = tested on: HOP-62; assay: Growth inhibition of human HOP-62 cells assessed as cell growth at 0.1 uM incubated for 48 hrs by sulforhodamine B assay relative to control; settings: read-out: Activity
# [10] = tested on: SNB-19; assay: Growth inhibition of human SNB-19 cells assessed as cell growth at 0.1 uM incubated for 48 hrs by sulforhodamine B assay relative to control; settings: read-out: Activity
# [11] = tested on: SK-MEL-2; assay: Growth inhibition of human SK-MEL-2 cells assessed as cell growth at 0.1 uM incubated for 48 hrs by sulforhodamine B assay relative to control; settings: read-out: Activity
# [12] = tested on: OVCAR-5; assay: Growth inhibition of human OVCAR-5 cells assessed as cell growth at 0.1 uM incubated for 48 hrs by sulforhodamine B assay relative to control; settings: read-out: Activity
# [13] = tested on: OVCAR-8; assay: Growth inhibition of human OVCAR-8 cells assessed as cell growth at 0.1 uM incubated for 48 hrs by sulforhodamine B assay relative to control; settings: read-out: Activity
# [14] = tested on: NCI/ADR-RES; assay: Growth inhibition of human NCI/ADR-RES cells assessed as cell growth at 0.1 uM incubated for 48 hrs by sulforhodamine B assay relative to control; settings: read-out: Activity
# [15] = tested on: SK-OV-3; assay: Growth inhibition of human SK-OV-3 cells assessed as cell growth at 0.1 uM incubated for 48 hrs by sulforhodamine B assay relative to control; settings: read-out: Activity
# [16] = tested on: ACHN; assay: Growth inhibition of human ACHN cells assessed as cell growth at 0.1 uM incubated for 48 hrs by sulforhodamine B assay relative to control; settings: read-out: Activity
# [17] = tested on: SF-268; assay: Growth inhibition of human SF-268 cells assessed as cell growth at 1 uM incubated for 48 hrs by sulforhodamine B assay relative to control; settings: read-out: Activity
# [18] = tested on: SF-295; assay: Growth inhibition of human SF-295 cells assessed as cell growth at 1 uM incubated for 48 hrs by sulforhodamine B assay relative to control; settings: read-out: Activity
# [19] = tested on: M14; assay: Growth inhibition of human M14 cells assessed as cell growth at 1 uM incubated for 48 hrs by sulforhodamine B assay relative to control; settings: read-out: Activity
# [20] = tested on: A498; assay: Growth inhibition of human A498 cells assessed as cell growth at 1 uM incubated for 48 hrs by sulforhodamine B assay relative to control; settings: read-out: Activity; procedure, shortened: as §1
# [21] = tested on: CAKI-1; assay: Growth inhibition of human CAKI-1 cells assessed as cell growth at 1 uM incubated for 48 hrs by sulforhodamine B assay relative to control; settings: read-out: Activity; procedure, shortened: as §1
# [22] = tested on: RXF 393; assay: Growth inhibition of human RXF 393 cells assessed as cell growth at 1 uM incubated for 48 hrs by sulforhodamine B assay relative to control; settings: read-out: Activity
# [23] = tested on: DU-145; assay: Growth inhibition of human DU-145 cells assessed as cell growth at 1 uM incubated for 48 hrs by sulforhodamine B assay relative to control; settings: read-out: Activity; procedure, shortened: as §1
# [24] = tested on: RPMI-8226; assay: Growth inhibition of human RPMI-8226 cells assessed as cell growth at 100 uM incubated for 48 hrs by sulforhodamine B assay relative to control; settings: read-out: Activity
# [25] = tested on: HOP-92; assay: Growth inhibition of human HOP-92 cells assessed as cell growth at 100 uM incubated for 48 hrs by sulforhodamine B assay relative to control; settings: read-out: Activity
# [26] = tested on: HT-29; assay: Growth inhibition of human HT-29 cells assessed as cell growth at 100 uM incubated for 48 hrs by sulforhodamine B assay relative to control; settings: read-out: Activity
# [27] = tested on: LOX IMVI; assay: Growth inhibition of human LOX IMVI cells assessed as cell growth at 100 uM incubated for 48 hrs by sulforhodamine B assay relative to control; settings: read-out: Activity
# [28] = tested on: UACC-62; assay: Growth inhibition of human UACC-62 cells assessed as cell growth at 100 uM incubated for 48 hrs by sulforhodamine B assay relative to control; settings: read-out: Activity
# [29] = tested on: ACHN; assay: Growth inhibition of human ACHN cells assessed as cell growth at 100 uM incubated for 48 hrs by sulforhodamine B assay relative to control; settings: read-out: Activity
# [30] = tested on: MDA-MB-231; assay: Growth inhibition of human MDA-MB-231 cells assessed as cell growth at 100 uM incubated for 48 hrs by sulforhodamine B assay relative to control; settings: read-out: Activity
# [31] = tested on: SW-620; assay: Growth inhibition of human SW-620 cells incubated for 48 hrs by sulforhodamine B assay
# Procedure, shortened: (§2)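 NCI DTP 60-line human tumour panel. Dose-response curves were run only for ligands active in the initial 10 µM screen. GI50 (concentration giving 50% of maximal inhibition of proliferation) and TGI (concentration giving total growth inhibition) were derived from these curves.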
# [32] = tested on: MDA-MB-435; assay: Growth inhibition of human MDA-MB-435 cells incubated for 48 hrs by sulforhodamine B assay; settings: for CC50: read-out: LC50 (the source's name)
# Procedure, shortened: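 NCI60 panel at the NCI Developmental Therapeutics Program. Only compounds active in the 10 µM screen went to dose-response testing. GI50, the concentration giving 50% of maximal inhibition of proliferation, and TGI, the concentration giving total growth inhibition, were derived from the dose-response curves.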
# [33] = tested on: SK-MEL-2; assay: Growth inhibition of human SK-MEL-2 cells incubated for 48 hrs by sulforhodamine B assay; procedure, shortened: as §2
# [34] = tested on: OVCAR-4; assay: Growth inhibition of human OVCAR-4 cells incubated for 48 hrs by sulforhodamine B assay; settings: for CC50: read-out: LC50 (the source's name); procedure, shortened: as §2
# [35] = tested on: SK-OV-3; assay: Growth inhibition of human SK-OV-3 cells incubated for 48 hrs by sulforhodamine B assay; settings: for CC50: read-out: LC50 (the source's name); procedure, shortened: as §2
compound,measurement,setting,value
Nc1c(C(=O)Nc2ccccc2)sc2nc3c(cc12)CN(Cc1ccccc1)CC3,growth at 0.01 µM,[1],96%
same,growth at 0.01 µM,[2],99%
same,growth at 0.01 µM,[3],101%
same,growth at 0.01 µM,[4],94%
same,growth at 0.01 µM,[5],99%
same,growth at 0.1 µM,[6],96%
same,growth at 0.1 µM,[7],99%
same,growth at 0.1 µM,[8],99%
same,growth at 0.1 µM,[9],84%
same,growth at 0.1 µM,[10],94%
same,growth at 0.1 µM,[11],95%
same,growth at 0.1 µM,[12],92%
same,growth at 0.1 µM,[13],101%
same,growth at 0.1 µM,[14],101%
same,growth at 0.1 µM,[15],93%
same,growth at 0.1 µM,[16],91%
same,growth at 1 µM,[17],85%
same,growth at 1 µM,[18],90%
same,growth at 1 µM,[19],91%
same,growth at 1 µM,[20],72%
same,growth at 1 µM,[21],87%
same,growth at 1 µM,[22],87%
same,growth at 1 µM,[23],74%
same,growth at 100 µM,[24],42%
same,growth at 100 µM,[25],-30%
same,growth at 100 µM,[26],8%
same,growth at 100 µM,[27],20%
same,growth at 100 µM,[28],6%
same,growth at 100 µM,[29],10%
same,growth at 100 µM,[30],16%
same,GI50,[31],20.8 µM
same,LC50 (concentration killing 50% of cells),[31],> 100 µM
same,TGI,[31],> 100 µM
same,GI50,[32],3.43 µM
same,TGI,[32],71.6 µM
same,CC50,[32],> 100 µM
same,GI50,[33],20.3 µM
same,LC50,[33],> 100 µM
same,TGI,[33],> 100 µM
same,GI50,[34],1.97 µM
same,TGI,[34],23.1 µM
same,CC50,[34],> 100 µM
same,GI50,[35],3.53 µM
same,TGI,[35],> 100 µM
same,CC50,[35],> 100 µM
COc1cccc(NC(=O)c2sc3nc4c(cc3c2N)CN(Cc2ccccc2)CC4)c1,growth at 0.01 µM,[1],106%
same,growth at 0.01 µM,[2],91%
same,growth at 0.01 µM,[3],97%
same,growth at 0.01 µM,[4],95%
same,growth at 0.01 µM,[5],90%
same,growth at 0.1 µM,[6],98%
same,growth at 0.1 µM,[7],101%
same,growth at 0.1 µM,[8],93%
same,growth at 0.1 µM,[9],86%
same,growth at 0.1 µM,[10],94%
same,growth at 0.1 µM,[11],112%
same,growth at 0.1 µM,[12],95%
same,growth at 0.1 µM,[13],100%
same,growth at 0.1 µM,[14],97%
same,growth at 0.1 µM,[15],100%
same,growth at 0.1 µM,[16],101%
same,growth at 1 µM,[17],91%
same,growth at 1 µM,[18],77%
same,growth at 1 µM,[19],57%
same,growth at 1 µM,[20],79%
same,growth at 1 µM,[21],78%
same,growth at 1 µM,[22],84%
same,growth at 1 µM,[23],95%
same,growth at 100 µM,[24],27%
same,growth at 100 µM,[25],-38%
same,growth at 100 µM,[26],-72%
same,growth at 100 µM,[27],-15%
same,growth at 100 µM,[28],-34%
same,growth at 100 µM,[29],-3%
same,growth at 100 µM,[30],-8%
same,GI50,[31],1.85 µM
same,LC50 (concentration killing 50% of cells),[31],> 100 µM
same,TGI,[31],72.2 µM
same,GI50,[32],0.296 µM
same,TGI,[32],11 µM
same,CC50,[32],49 µM
same,GI50,[33],10.3 µM
same,LC50,[33],> 100 µM
same,TGI,[33],44.5 µM
same,GI50,[34],2.68 µM
same,TGI,[34],19.7 µM
same,CC50,[34],> 100 µM
same,GI50,[35],2.78 µM
same,TGI,[35],14 µM
same,CC50,[35],62.5 µM
Cc1cccc(NC(=O)c2sc3nc4c(cc3c2N)C(=O)CCC4)c1,growth at 0.01 µM,[1],101%
same,growth at 0.01 µM,[2],96%
same,growth at 0.01 µM,[3],90%
same,growth at 0.01 µM,[4],95%
same,growth at 0.01 µM,[5],79%
same,growth at 0.1 µM,[6],90%
same,growth at 0.1 µM,[7],44%
same,growth at 0.1 µM,[8],78%
same,growth at 0.1 µM,[9],69%
same,growth at 0.1 µM,[10],76%
same,growth at 0.1 µM,[11],70%
same,growth at 0.1 µM,[12],86%
same,growth at 0.1 µM,[13],98%
same,growth at 0.1 µM,[14],69%
same,growth at 0.1 µM,[15],73%
same,growth at 0.1 µM,[16],91%
same,growth at 1 µM,[17],54%
same,growth at 1 µM,[18],9%
same,growth at 1 µM,[19],11%
same,growth at 1 µM,[20],-11%
same,growth at 1 µM,[21],30%
same,growth at 1 µM,[22],-16%
same,growth at 1 µM,[23],3%
same,growth at 100 µM,[24],21%
same,growth at 100 µM,[25],-40%
same,growth at 100 µM,[26],3%
same,growth at 100 µM,[27],-75%
same,growth at 100 µM,[28],33%
same,growth at 100 µM,[29],-21%
same,growth at 100 µM,[30],21%
same,GI50,[31],0.193 µM
same,LC50 (concentration killing 50% of cells),[31],> 100 µM
same,TGI,[31],≥ 100 µM
same,GI50,[32],0.0297 µM
same,TGI,[32],0.115 µM
same,CC50,[32],0.681 µM
same,GI50,[33],0.254 µM
same,LC50,[33],> 100 µM
same,TGI,[33],> 100 µM
same,TGI,[34],≥ 100 µM
same,CC50,[34],> 100 µM
same,GI50,[35],0.251 µM
same,TGI,[35],> 100 µM
same,CC50,[35],> 100 µM
